Holding throughout (assay type): ADME
A short description of series [1]: Water solubility of prodrug was determined relative to KNI-727. The note with it: buffer. The procedure, abridged:
(§1)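 Prodrug solution was passed through a membrane filter, and the dissolved prodrug concentration was then quantified by HPLC. Solubility was set against that of the parent drug measured the same way.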

A short description of series [2]: Water solubility of prodrug was determined. The note with it: buffer. The method, boiled down:
as §1

Series [3] is described as follows: Time required for 50% release of KNI-727 at 37 degree celsius. The procedure, abridged:
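Prodrug added from a 0.5 mM DMSO stock to PBS (pH 7.4) and incubated at 37 °C. Aliquots taken at successive time points were injected directly onto HPLC with detection at 230 nm. Loss of prodrug and appearance of released parent were followed over time to give the half-life of release.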

In brackets after ≈: the same amount, converted by molar mass.

Broadly, the Solubility is the dissolved amount per volume that the medium holds.

With `Cc1cccc(C)c1OCC(=O)N[C@@H](Cc1ccccc1)[C@H](OC(=O)CCC(=O)NCC(=O)O)C(=O)N1CSC(C)(C)[C@H]1C(=O)NC(C)(C)C`, in series [1], the Relative solubility is 6.6. Also, in series [2], the Solubility came out at 0.0735 mg/mL (≈ 103 µM). For the same molecule, the T1/2 in series [3] amounted to 18.7 h.
As for `Cc1cccc(C)c1OCC(=O)N[C@@H](Cc1ccccc1)[C@H](OC(=O)CCC(=O)NCCN)C(=O)N1CSC(C)(C)[C@H]1C(=O)NC(C)(C)C.Cl`, the Solubility in series [1] was 10400 mg/mL; in series [2], 115.4 mg/mL. In series [3], the T1/2 was found to be 0.35 h.
On the same counts, the results for `Cc1cccc(C)c1OCC(=O)N[C@@H](Cc1ccccc1)[C@H](OC(=O)CCCC(=O)NCCN)C(=O)N1CSC(C)(C)[C@H]1C(=O)NC(C)(C)C.Cl` are 5130 mg/mL, 56.9 mg/mL and 28 h.
Turning to `Cc1cccc(C)c1OCC(=O)N[C@@H](Cc1ccccc1)[C@H](OC(=O)CCC(=O)NCCN(C)C)C(=O)N1CSC(C)(C)[C@H]1C(=O)NC(C)(C)C.Cl`, in series [2], the Solubility amounted to 171.5 mg/mL. The molecule also came in with a T1/2 in series [3] of 0.183 h.
In the case of `Cc1cccc(C)c1OCC(=O)N[C@@H](Cc1ccccc1)[C@H](OC(=O)CCC(=O)NCCC(=O)O)C(=O)N1CSC(C)(C)[C@H]1C(=O)NC(C)(C)C`, the T1/2 in series [3] amounted to 16.8 h.
Take `Cc1cccc(C)c1OCC(=O)N[C@@H](Cc1ccccc1)[C@H](OC(=O)CC(C)(C)C(=O)NCCN)C(=O)N1CSC(C)(C)[C@H]1C(=O)NC(C)(C)C.Cl`: the figures for the Solubility in series [1] and in series [2] were 12300 mg/mL and 136.7 mg/mL, respectively. The same molecule came in with a T1/2 in series [3] of less than 0.017 h.
Regarding `Cc1cccc(C)c1OCC(=O)N[C@@H](Cc1ccccc1)[C@H](OC(=O)CCC(=O)NCc1ccccc1)C(=O)N1CSC(C)(C)[C@H]1C(=O)NC(C)(C)C.Cl`, in series [2], the Solubility is less than 0.0111 mg/mL. For the same molecule, the T1/2 in series [3] stood at 8.8 h.
As to `Cc1cccc(C)c1OCC(=O)N[C@@H](Cc1ccccc1)[C@H](OC(=O)CCC(N)=O)C(=O)N1CSC(C)(C)[C@H]1C(=O)NC(C)(C)C`, the Relative solubility in series [1] came out at 8.1. Besides, the Solubility in series [2] turned out to be 0.0895 mg/mL (≈ 137 µM). This molecule also had a T1/2 in series [3] of 16 h.
In the case of `Cc1cccc(C)c1OCC(=O)N[C@@H](Cc1ccccc1)[C@H](OC(=O)CCC(=O)NCC(N)=O)C(=O)N1CSC(C)(C)[C@H]1C(=O)NC(C)(C)C`, the Relative solubility in series [1] was 18.9. The Solubility in series [2] was 0.21 mg/mL (≈ 295 µM). Also, the T1/2 in series [3] was determined as 0.333 h.
